Assay [1] can be described thus: Cytotoxicity against human A549 cells after 48 hrs by SRB assay. The assay is classed as functional, cell-based. As to conditions: A549, 48 h. The method in brief: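 A549 human lung adenocarcinoma cells; cytotoxicity read by sulforhodamine B (SRB) staining, with adriamycin as positive control.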
Assay [2] is described as follows: Cytotoxicity against human HL60 cells after 48 hrs by MTT assay. It counts as functional, cell-based. As to conditions: HL-60, 48 h. The method in brief:
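HL-60 human leukemia cells; viability read by MTT reduction, with adriamycin as positive control.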
Background: Formazan colour is commonly taken as a measure of viable cells.

Molecules are shown by their SMILES. Where a name gives a salt, the structure may show the parent alone.

On to `C=C(C)[C@H]1O[C@H]2CC[C@@]3(C)[C@@](O)(CC[C@H]4[C@@H]5OC(C)(C)[C@H]6C[C@@H]7C(=C)Cc8c(Cl)cc9[nH]c(c5c9c8[C@@]76O)[C@@]43C)[C@]23O[C@@H]3[C@H]1O`, for which the half-inhibitory concentration (IC50) in assay [1] was 8.4 µM; in assay [2] it was 7 µM.

Regarding `C=C(C)[C@H]1O[C@H]2CC[C@@]3(C)[C@@](O)(CC[C@H]4[C@@H]5OC(C)(C)[C@H]6C[C@@H]7C(=C)Cc8ccc9[nH]c(c5c9c8[C@@]76O)[C@@]43C)[C@]23O[C@@H]3[C@H]1O`, the IC50 in assay [1] and in assay [2] was more than 10 µM throughout.

Consider `C=C(C)[C@H]1O[C@H]2CC[C@@]3(C)[C@@](O)(CC[C@H]4Cc5c([nH]c6ccccc56)[C@@]43C)[C@]23O[C@@H]3[C@H]1O`, for which the concentration for half-maximal inhibition (IC50) in assay [1] and in assay [2] was more than 10 µM throughout.

`C=C1Cc2ccc3[nH]c4c5c3c2[C@H]2[C@@H]1C[C@@H]2C(C)(C)O[C@H]5[C@@H]1CC[C@@]2(O)C3=C[C@@H](O)[C@@H](C(=C)C)O[C@H]3CC[C@]2(C)[C@@]41C`: the IC50 in assay [1] and in assay [2] was more than 10 µM each time.

For the compound `C=C(C)[C@H]1O[C@H]2CC[C@@]3(C)[C@@](O)(CC[C@]4(OC)O[C@@H]5OC(C)(C)[C@H]6C[C@@H]7C(=C)Cc8c(Cl)cc9[nH]c(c5c9c8[C@@]76O)[C@@]43C)[C@]23O[C@@H]3[C@H]1O`, the half-inhibitory concentration (IC50) came out at 6.3 µM in assay [1] and 5 µM in assay [2].

With `CC(C)(O)[C@H]1O[C@H]2CC[C@@]3(C)[C@@H](CC[C@H]4Cc5c([nH]c6ccccc56)[C@@]43C)C2=C[C@H]1O`, the figures for the concentration for half-maximal inhibition (IC50) in assay [1] and in assay [2] were 4.6 µM and 2.6 µM, respectively.

Consider `C=C1Cc2ccc3[nH]c4c(c3c2[C@H]2[C@@H]1C[C@@H]2C(C)(C)O)[C@@H](OC)[C@@H]1CC[C@@]2(O)[C@@]35O[C@@H]3[C@@H](O)[C@@H](C(=C)C)O[C@H]5CC[C@]2(C)[C@@]41C`, for which the 50% inhibitory concentration (IC50) is 9.2 µM in assay [1] and more than 10 µM in assay [2].

`C=C1Cc2ccc3[nH]c4c(c3c2[C@H]2[C@@H]1C[C@@H]2C(C)(C)O)C[C@@H]1CC[C@@]2(O)C3=C[C@@H](O)[C@@H](C(=C)C)O[C@H]3CC[C@]2(C)[C@@]41C`: the IC50 in assay [1] and in assay [2] was more than 10 µM each time.

With `C=C(C)[C@H]1O[C@H]2CC[C@@]3(C)[C@@](O)(CC[C@]4(OC)O[C@@H]5OC(C)(C)[C@H]6C[C@@H]7C(=C)Cc8ccc9[nH]c(c5c9c8[C@@]76O)[C@@]43C)[C@]23O[C@@H]3[C@H]1O`, the 50% inhibitory concentration (IC50) in assay [1] and in assay [2] was more than 10 µM throughout.

With `C=C(C)[C@H]1O[C@H]2CC[C@@]3(C)[C@@](O)(CC[C@]4(O)O[C@@H]5OC(C)(C)[C@H]6C[C@@H]7C(=C)Cc8c(Cl)cc9[nH]c(c5c9c8[C@@]76O)[C@]34C)[C@]23O[C@@H]3[C@H]1O`, the IC50 in assay [1] was 11.5 µM; in assay [2], 9.6 µM.

As to `C=C(C)[C@H]1O[C@H]2CC[C@@]3(C)[C@@](O)(CC[C@H]4Cc5c([nH]c6ccccc56)[C@@]43C)C2=C[C@H]1O`, the IC50 in assay [1] and in assay [2] was more than 10 µM in each case.

Regarding `C=C(C)[C@@H]1CC=C2[C@H](CC[C@@]3(C)[C@@]2(O)CC[C@H]2Cc4c([nH]c5ccc6c(c45)[C@@H]4[C@@H](C(C)(C)O)C[C@@H]4C6(C)C)[C@@]23C)O1`, the IC50 in assay [1] and in assay [2] was more than 10 µM each time.

Take `CC(=O)OC(C)(C)[C@H]1O[C@H]2CC[C@@]3(C)[C@@H](CC[C@H]4Cc5c([nH]c6ccccc56)[C@@]43C)C2=CC1=O`: the IC50 in assay [1] and in assay [2] was more than 10 µM each time.

`C=C(C)[C@H]1C[C@H](C(C)(C)O)[C@H]1c1cccc2c1C(=O)C[C@@H]1CC[C@@]3(O)C4=C[C@@H](O)[C@@H](C(=C)C)O[C@H]4CC[C@]3(C)[C@@]1(C)C(=O)N2`: the IC50 in assay [1] and in assay [2] was more than 10 µM throughout.

As for `COc1cccc2c1C(=O)c1c(O)c3c(c(O)c1C2=O)C[C@@](O)(C(=O)CO)C[C@@H]3O[C@H]1C[C@H](N)[C@H](O)[C@H](C)O1` [DOXORUBICIN HYDROCHLORIDE], the IC50 in assay [1] is 0.3 µM; in assay [2] it was 0.067 µM.

With `C=C1Cc2ccc3[nH]c4c5c3c2[C@H]2[C@@H]1C[C@@H]2C(C)(C)O[C@H]5[C@@H]1CC[C@@]2(O)[C@@]35O[C@@H]3[C@@H](O)[C@@H](C(=C)C)O[C@H]5CC[C@]2(C)[C@@]41C` [PENITREM B], the 50% inhibitory concentration (IC50) in assay [1] and in assay [2] was more than 10 µM each time.

`C=C1Cc2c(Cl)cc3[nH]c4c5c3c2[C@H]2[C@@H]1C[C@@H]2C(C)(C)O[C@H]5[C@@H]1CC[C@@]2(O)C3=C[C@@H](O)[C@@H](C(=C)C)O[C@H]3CC[C@]2(C)[C@@]41C` [PENITREM C]: the values for the half-inhibitory concentration (IC50) in assay [1] and in assay [2] were 8 µM and 4.7 µM, respectively.

`C=C1Cc2c(Cl)cc3[nH]c4c5c3c2[C@H]2[C@@H]1C[C@@H]2C(C)(C)O[C@H]5[C@@H]1CC[C@@]2(O)[C@@]35O[C@@H]3[C@@H](O)[C@@H](C(=C)C)O[C@H]5CC[C@]2(C)[C@@]41C` [PENITREM F]: the figures for the 50% inhibitory concentration (IC50) in assay [1] and in assay [2] were 8.2 µM and 3.3 µM, respectively.

As usually defined, the IC50 is the midpoint of a concentration-inhibition curve.

Source of the values: ChEMBL document CHEMBL3865832, “Rhizovarins A-F, Indole-Diterpenes from the Mangrove-Derived Endophytic Fungus Mucor irregularis QEN-189” (J Nat Prod, 2016).
